{
  "source": "ChEMBL document CHEMBL1144979",
  "about": "“Combinatorial modification of natural products: synthesis and in vitro analysis of derivatives of thiazole peptide antibiotic GE2270 A: A-ring modifications” (Bioorg Med Chem Lett, 2003)",
  "type_in_all_cases": "functional",
  "key": {"Enterococcus faecium": {"tested_on": "Enterococcus faecium", "assay": "In vitro antibacterial activity against Vancomycin-susceptible Enterococcus faecium BM4147.1", "outline": "(§1)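 MICs by NCCLS broth dilution guidelines, modified by adding 0.02% bovine serum albumin to the growth medium; purified, resynthesized compounds tested against the expanded bacterial panel.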"}, "Enterococcus faecalis": {"tested_on": "Enterococcus faecalis", "assay": "In vitro antibacterial activity against Vancomycin-resistant Enterococcus faecalis ATCC 51299"}, "Staphylococcus aureus [1]": {"tested_on": "Staphylococcus aureus", "assay": "In vitro antibacterial activity against methicillin sensitive Staphylococcus aureus ATCC 25923", "outline": "as §1"}, "Staphylococcus aureus [2]": {"tested_on": "Staphylococcus aureus", "assay": "In vitro antibacterial activity against methicillin resistant Staphylococcus aureus (MRSA) ATCC 33591"}},
  "data": [
    {"molecule": "CNC(=O)C[C@@H]1NC(=O)c2csc(n2)-c2ccc(-c3nc(C(=O)NCCN=C(N)N)cs3)nc2-c2csc(n2)-c2csc(n2)C(C(O)c2ccccc2)NC(=O)CNC(=O)c2nc(sc2COC)[C@H](C(C)C)NC(=O)c2nc1sc2C", "note": "(some centres not stated)", "values": [
      {"measurement": "MIC", "setting": "Enterococcus faecium", "result": 8, "unit": "µg/mL"},
      {"measurement": "MIC", "setting": "Enterococcus faecalis", "result": 8, "unit": "µg/mL"},
      {"measurement": "MIC", "setting": "Staphylococcus aureus [1]", "result": 4, "unit": "µg/mL"},
      {"measurement": "MIC", "setting": "Staphylococcus aureus [2]", "result": 8, "unit": "µg/mL"}
    ]},
    {"molecule": "CNC(=O)C[C@@H]1NC(=O)c2csc(n2)-c2ccc(-c3nc(C(=O)NCCNCCO)cs3)nc2-c2csc(n2)-c2csc(n2)C(C(O)c2ccccc2)NC(=O)CNC(=O)c2nc(sc2COC)[C@H](C(C)C)NC(=O)c2nc1sc2C", "note": "(some centres not stated)", "values": [
      {"measurement": "MIC", "setting": "Enterococcus faecium", "result": 2, "unit": "µg/mL"},
      {"measurement": "MIC", "setting": "Enterococcus faecalis", "result": 4, "unit": "µg/mL"},
      {"measurement": "MIC", "setting": "Staphylococcus aureus [1]", "result": 2, "unit": "µg/mL"},
      {"measurement": "MIC", "setting": "Staphylococcus aureus [2]", "result": 2, "unit": "µg/mL"}
    ]},
    {"molecule": "CNC(=O)C[C@@H]1NC(=O)c2csc(n2)-c2ccc(-c3nc(C(=O)N[C@@H](CCC(=O)O)C(=O)NCCCCCC(=O)O)cs3)nc2-c2csc(n2)-c2csc(n2)C(C(O)c2ccccc2)NC(=O)CNC(=O)c2nc(sc2COC)[C@H](C(C)C)NC(=O)c2nc1sc2C", "note": "(some centres not stated)", "values": [
      {"measurement": "MIC", "setting": "Staphylococcus aureus [1]", "result": "> 32", "unit": "µg/mL"},
      {"measurement": "MIC", "setting": "Staphylococcus aureus [2]", "result": "> 32", "unit": "µg/mL"}
    ]},
    {"molecule": "CNC(=O)C[C@@H]1NC(=O)c2csc(n2)-c2ccc(-c3nc(C(=O)NCC(O)CO)cs3)nc2-c2csc(n2)-c2csc(n2)C(C(O)c2ccccc2)NC(=O)CNC(=O)c2nc(sc2COC)[C@H](C(C)C)NC(=O)c2nc1sc2C", "note": "(some centres not stated)", "values": [
      {"measurement": "MIC", "setting": "Enterococcus faecium", "result": 0.015, "unit": "µg/mL"},
      {"measurement": "MIC", "setting": "Enterococcus faecalis", "result": 0.015, "unit": "µg/mL"},
      {"measurement": "MIC", "setting": "Staphylococcus aureus [1]", "result": 0.125, "unit": "µg/mL"},
      {"measurement": "MIC", "setting": "Staphylococcus aureus [2]", "result": 0.06, "unit": "µg/mL"}
    ]},
    {"molecule": "CNC(=O)C[C@@H]1NC(=O)c2csc(n2)-c2ccc(-c3nc(C(=O)N[C@@H](CC(=O)O)C(=O)NCCCCCC(=O)O)cs3)nc2-c2csc(n2)-c2csc(n2)C(C(O)c2ccccc2)NC(=O)CNC(=O)c2nc(sc2COC)[C@H](C(C)C)NC(=O)c2nc1sc2C", "note": "(some centres not stated)", "values": [
      {"measurement": "MIC", "setting": "Staphylococcus aureus [1]", "result": "> 32", "unit": "µg/mL"},
      {"measurement": "MIC", "setting": "Staphylococcus aureus [2]", "result": "> 32", "unit": "µg/mL"}
    ]},
    {"molecule": "CNC(=O)C[C@@H]1NC(=O)c2csc(n2)-c2ccc(-c3nc(C(=O)N[C@@H](CC(=O)O)C(=O)N[C@@H](CC(=O)O)C(N)=O)cs3)nc2-c2csc(n2)-c2csc(n2)C(C(O)c2ccccc2)NC(=O)CNC(=O)c2nc(sc2COC)[C@H](C(C)C)NC(=O)c2nc1sc2C", "note": "(some centres not stated)", "values": [
      {"measurement": "MIC", "setting": "Staphylococcus aureus [1]", "result": "> 32", "unit": "µg/mL"},
      {"measurement": "MIC", "setting": "Staphylococcus aureus [2]", "result": "> 32", "unit": "µg/mL"}
    ]},
    {"molecule": "CNC(=O)C[C@@H]1NC(=O)c2csc(n2)-c2ccc(-c3nc(C(=O)N[C@@H](CCC(=O)O)C(=O)N4CCCC[C@H]4C(N)=O)cs3)nc2-c2csc(n2)-c2csc(n2)C(C(O)c2ccccc2)NC(=O)CNC(=O)c2nc(sc2COC)[C@H](C(C)C)NC(=O)c2nc1sc2C", "note": "(some centres not stated)", "values": [
      {"measurement": "MIC", "setting": "Staphylococcus aureus [2]", "result": 4, "unit": "µg/mL"}
    ]},
    {"molecule": "CNC(=O)C[C@@H]1NC(=O)c2csc(n2)-c2ccc(-c3nc(C(=O)NCC[C@H](O)C(=O)O)cs3)nc2-c2csc(n2)-c2csc(n2)C(C(O)c2ccccc2)NC(=O)CNC(=O)c2nc(sc2COC)[C@H](C(C)C)NC(=O)c2nc1sc2C", "note": "(some centres not stated)", "values": [
      {"measurement": "MIC", "setting": "Enterococcus faecium", "result": 0.03, "unit": "µg/mL"},
      {"measurement": "MIC", "setting": "Enterococcus faecalis", "result": 0.25, "unit": "µg/mL"},
      {"measurement": "MIC", "setting": "Staphylococcus aureus [1]", "result": 4, "unit": "µg/mL"},
      {"measurement": "MIC", "setting": "Staphylococcus aureus [2]", "result": 2, "unit": "µg/mL"}
    ]},
    {"molecule": "CNC(=O)C[C@@H]1NC(=O)c2csc(n2)-c2ccc(-c3nc(CNC(=O)NCC(O)CC(=O)O)cs3)nc2-c2csc(n2)-c2csc(n2)C(C(O)c2ccccc2)NC(=O)CNC(=O)c2nc(sc2COC)[C@H](C(C)C)NC(=O)c2nc1sc2C", "note": "(some centres not stated)", "values": [
      {"measurement": "MIC", "setting": "Enterococcus faecium", "result": 2, "unit": "µg/mL"},
      {"measurement": "MIC", "setting": "Enterococcus faecalis", "result": "> 16", "unit": "µg/mL"},
      {"measurement": "MIC", "setting": "Staphylococcus aureus [1]", "result": 8, "unit": "µg/mL"},
      {"measurement": "MIC", "setting": "Staphylococcus aureus [2]", "result": 8, "unit": "µg/mL"}
    ]},
    {"molecule": "CNC(=O)C[C@@H]1NC(=O)c2csc(n2)-c2ccc(-c3nc(C(=O)NCCCC(=O)O)cs3)nc2-c2csc(n2)-c2csc(n2)C(C(O)c2ccccc2)NC(=O)CNC(=O)c2nc(sc2COC)[C@H](C(C)C)NC(=O)c2nc1sc2C", "note": "(some centres not stated)", "values": [
      {"measurement": "MIC", "setting": "Enterococcus faecium", "result": 0.015, "unit": "µg/mL"},
      {"measurement": "MIC", "setting": "Enterococcus faecalis", "result": 0.03, "unit": "µg/mL"},
      {"measurement": "MIC", "setting": "Staphylococcus aureus [1]", "result": 0.25, "unit": "µg/mL"},
      {"measurement": "MIC", "setting": "Staphylococcus aureus [2]", "result": 0.125, "unit": "µg/mL"}
    ]},
    {"molecule": "CNC(=O)C[C@@H]1NC(=O)c2csc(n2)-c2ccc(-c3nc(C(=O)NCC(O)C(=O)O)cs3)nc2-c2csc(n2)-c2csc(n2)C(C(O)c2ccccc2)NC(=O)CNC(=O)c2nc(sc2COC)[C@H](C(C)C)NC(=O)c2nc1sc2C", "note": "(some centres not stated)", "values": [
      {"measurement": "MIC", "setting": "Enterococcus faecium", "result": 0.5, "unit": "µg/mL"},
      {"measurement": "MIC", "setting": "Enterococcus faecalis", "result": 1, "unit": "µg/mL"},
      {"measurement": "MIC", "setting": "Staphylococcus aureus [1]", "result": 4, "unit": "µg/mL"},
      {"measurement": "MIC", "setting": "Staphylococcus aureus [2]", "result": 4, "unit": "µg/mL"}
    ]},
    {"molecule": "CNC(=O)C[C@@H]1NC(=O)c2csc(n2)-c2ccc(-c3nc(C(=O)NCCCN4CCOCC4)cs3)nc2-c2csc(n2)-c2csc(n2)C(C(O)c2ccccc2)NC(=O)CNC(=O)c2nc(sc2COC)[C@H](C(C)C)NC(=O)c2nc1sc2C", "note": "(some centres not stated)", "values": [
      {"measurement": "MIC", "setting": "Enterococcus faecium", "result": 0.06, "unit": "µg/mL"},
      {"measurement": "MIC", "setting": "Enterococcus faecalis", "result": 0.06, "unit": "µg/mL"},
      {"measurement": "MIC", "setting": "Staphylococcus aureus [1]", "result": 0.125, "unit": "µg/mL"},
      {"measurement": "MIC", "setting": "Staphylococcus aureus [2]", "result": 0.06, "unit": "µg/mL"}
    ]},
    {"molecule": "CNC(=O)C[C@@H]1NC(=O)c2csc(n2)-c2ccc(-c3nc(C(=O)NCC[N+]4([O-])CCOCC4)cs3)nc2-c2csc(n2)-c2csc(n2)C(C(O)c2ccccc2)NC(=O)CNC(=O)c2nc(sc2COC)[C@H](C(C)C)NC(=O)c2nc1sc2C", "note": "(some centres not stated)", "values": [
      {"measurement": "MIC", "setting": "Enterococcus faecium", "result": 0.5, "unit": "µg/mL"},
      {"measurement": "MIC", "setting": "Enterococcus faecalis", "result": 2, "unit": "µg/mL"},
      {"measurement": "MIC", "setting": "Staphylococcus aureus [1]", "result": 1, "unit": "µg/mL"},
      {"measurement": "MIC", "setting": "Staphylococcus aureus [2]", "result": 1, "unit": "µg/mL"}
    ]},
    {"molecule": "CNC(=O)C[C@@H]1NC(=O)c2csc(n2)-c2ccc(-c3nc(C(=O)NCCOCCO)cs3)nc2-c2csc(n2)-c2csc(n2)C(C(O)c2ccccc2)NC(=O)CNC(=O)c2nc(sc2COC)[C@H](C(C)C)NC(=O)c2nc1sc2C", "note": "(some centres not stated)", "values": [
      {"measurement": "MIC", "setting": "Enterococcus faecium", "result": 0.125, "unit": "µg/mL"},
      {"measurement": "MIC", "setting": "Enterococcus faecalis", "result": 0.06, "unit": "µg/mL"},
      {"measurement": "MIC", "setting": "Staphylococcus aureus [1]", "result": 0.25, "unit": "µg/mL"},
      {"measurement": "MIC", "setting": "Staphylococcus aureus [2]", "result": 0.06, "unit": "µg/mL"}
    ]}
  ]
}
